Measured values from ChEMBL document CHEMBL5724801, “EUbOPEN Chemogenomics Library - Multiplex” (2024).
Values joined by “and” are separate entries in the source; they are usually repeats but may differ in a detail not shown here. Identical values can stand only once.

Tested on: HEK-293T
Assay: Multiplex assay against HEK293T
Assay type: toxicity, cell-based
Details: human
How it was run: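 Cells stained live at seeding with Hoechst33342, BioTracker Green Microtubule Cytoskeleton Dye, MitoTracker Red and Annexin V Alexa Fluor 680 were imaged on a CQ1 microscope at 37°C and 5% CO2 after compound addition. Their classification by CellPathfinder machine-learning gating ran from Hoechst high-intensity objects versus normal cells, to healthy, pyknosed or fragmented nuclei among normal cells, to mitotic or apoptotic among pyknosed cells. Tubulin, mitochondrial-mass and membrane-permeability phenotypes are per cents of healthy-nucleus cells.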

[1] = 12 h, 1 µM, compound concentration 1 uM
[2] = 12 h, 10 µM, compound concentration 10 uM
[3] = 24 h, 1 µM, compound concentration 1 uM
[4] = 24 h, 10 µM, compound concentration 10 uM
[5] = 48 h, 1 µM, compound concentration 1 uM
[6] = 48 h, 10 µM, compound concentration 10 uM

## CN1CCC(C(=O)c2cccc(NC(=O)c3c(F)cc(F)cc3F)n2)CC1
[1]
  Population Apoptotic (%): 32% and 52%
  Population Fragmented Nuclei (%): 5%
  Population Healthy Nuclei (%): 82%
  Population Hoechst High Intensity Objects (%): 8% and 7%
  Population Membrane Permeable-Phenotype (%): 0%
  Population Mitochondria Different-Phenotype (%): 51% and 59%
  Population Mitotic Cells (%): 67% and 47%
  Population Normal (%): 91% and 92%
  Population Pyknosed Nuclei (%): 11% and 12%
  Population Tubulin-Different-Phenotype (%): 31% and 20%
  Total Cell Count: 396 and 352
[2]
  Population Apoptotic (%): 52% and 53%
  Population Fragmented Nuclei (%): 6%
  Population Healthy Nuclei (%): 80%
  Population Hoechst High Intensity Objects (%): 8% and 10%
  Population Membrane Permeable-Phenotype (%): 1% and 0%
  Population Mitochondria Different-Phenotype (%): 55% and 77%
  Population Mitotic Cells (%): 47% and 46%
  Population Normal (%): 91% and 89%
  Population Pyknosed Nuclei (%): 12% and 13%
  Population Tubulin-Different-Phenotype (%): 50%
  Total Cell Count: 445 and 401
[3]
  Population Apoptotic (%): 26% and 42%
  Population Fragmented Nuclei (%): 11% and 8%
  Population Healthy Nuclei (%): 74% and 83%
  Population Hoechst High Intensity Objects (%): 4% and 3%
  Population Membrane Permeable-Phenotype (%): 0%
  Population Mitochondria Different-Phenotype (%): 30% and 39%
  Population Mitotic Cells (%): 73% and 57%
  Population Normal (%): 95% and 96%
  Population Pyknosed Nuclei (%): 13% and 7%
  Population Tubulin-Different-Phenotype (%): 20% and 17%
  Total Cell Count: 504 and 478
[4]
  Population Apoptotic (%): 25% and 52%
  Population Fragmented Nuclei (%): 10% and 8%
  Population Healthy Nuclei (%): 76% and 81%
  Population Hoechst High Intensity Objects (%): 6% and 8%
  Population Membrane Permeable-Phenotype (%): 0%
  Population Mitochondria Different-Phenotype (%): 48% and 64%
  Population Mitotic Cells (%): 75% and 47%
  Population Normal (%): 93% and 91%
  Population Pyknosed Nuclei (%): 13% and 9%
  Population Tubulin-Different-Phenotype (%): 41% and 34%
  Total Cell Count: 583 and 467
[5]
  Population Apoptotic (%): 22% and 34%
  Population Fragmented Nuclei (%): 11% and 9%
  Population Healthy Nuclei (%): 80% and 84%
  Population Hoechst High Intensity Objects (%): 3%
  Population Membrane Permeable-Phenotype (%): 1%
  Population Mitochondria Different-Phenotype (%): 19% and 24%
  Population Mitotic Cells (%): 77% and 65%
  Population Normal (%): 96%
  Population Pyknosed Nuclei (%): 7% and 5%
  Population Tubulin-Different-Phenotype (%): 12% and 10%
  Total Cell Count: 884 and 692
[6]
  Population Apoptotic (%): 30% and 28%
  Population Fragmented Nuclei (%): 13% and 10%
  Population Healthy Nuclei (%): 79% and 81%
  Population Hoechst High Intensity Objects (%): 4% and 7%
  Population Membrane Permeable-Phenotype (%): 0%
  Population Mitochondria Different-Phenotype (%): 35% and 42%
  Population Mitotic Cells (%): 69% and 71%
  Population Normal (%): 95% and 92%
  Population Pyknosed Nuclei (%): 7%
  Population Tubulin-Different-Phenotype (%): 23% and 25%
  Total Cell Count: 803 and 671

## CSc1ccccc1N1CCN(CCCCCC(=O)NC2CCCc3ccccc32)CC1.Cl (configuration not stated)
[1]
  Population Apoptotic (%): 45%
  Population Fragmented Nuclei (%): 6%
  Population Healthy Nuclei (%): 74%
  Population Hoechst High Intensity Objects (%): 8% and 12%
  Population Membrane Permeable-Phenotype (%): 0%
  Population Mitochondria Different-Phenotype (%): 68% and 75%
  Population Mitotic Cells (%): 54%
  Population Normal (%): 91% and 87%
  Population Pyknosed Nuclei (%): 18% and 19%
  Population Tubulin-Different-Phenotype (%): 59% and 43%
  Total Cell Count: 391 and 322
[2]
  Population Apoptotic (%): 80% and 79%
  Population Fragmented Nuclei (%): 8% and 5%
  Population Healthy Nuclei (%): 68% and 74%
  Population Hoechst High Intensity Objects (%): 15% and 16%
  Population Membrane Permeable-Phenotype (%): 0%
  Population Mitochondria Different-Phenotype (%): 97%
  Population Mitotic Cells (%): 20%
  Population Normal (%): 84% and 83%
  Population Pyknosed Nuclei (%): 22% and 19%
  Population Tubulin-Different-Phenotype (%): 59% and 65%
  Total Cell Count: 316 and 304
[3]
  Population Apoptotic (%): 36% and 41%
  Population Fragmented Nuclei (%): 8%
  Population Healthy Nuclei (%): 79% and 75%
  Population Hoechst High Intensity Objects (%): 4% and 7%
  Population Membrane Permeable-Phenotype (%): 0%
  Population Mitochondria Different-Phenotype (%): 50% and 70%
  Population Mitotic Cells (%): 63% and 58%
  Population Normal (%): 95% and 92%
  Population Pyknosed Nuclei (%): 11% and 16%
  Population Tubulin-Different-Phenotype (%): 41% and 44%
  Total Cell Count: 508 and 356
[4]
  Population Apoptotic (%): 75% and 69%
  Population Fragmented Nuclei (%): 5% and 7%
  Population Healthy Nuclei (%): 70% and 73%
  Population Hoechst High Intensity Objects (%): 21% and 20%
  Population Membrane Permeable-Phenotype (%): 0%
  Population Mitochondria Different-Phenotype (%): 98% and 97%
  Population Mitotic Cells (%): 24% and 30%
  Population Normal (%): 78% and 79%
  Population Pyknosed Nuclei (%): 23% and 18%
  Population Tubulin-Different-Phenotype (%): 53% and 48%
  Total Cell Count: 303 and 315
[5]
  Population Apoptotic (%): 32% and 45%
  Population Fragmented Nuclei (%): 10%
  Population Healthy Nuclei (%): 78% and 76%
  Population Hoechst High Intensity Objects (%): 4% and 6%
  Population Membrane Permeable-Phenotype (%): 0%
  Population Mitochondria Different-Phenotype (%): 39% and 59%
  Population Mitotic Cells (%): 67% and 54%
  Population Normal (%): 95% and 93%
  Population Pyknosed Nuclei (%): 10% and 13%
  Population Tubulin-Different-Phenotype (%): 27% and 31%
  Total Cell Count: 747 and 471
[6]
  Population Apoptotic (%): 76% and 56%
  Population Fragmented Nuclei (%): 11% and 13%
  Population Healthy Nuclei (%): 73%
  Population Hoechst High Intensity Objects (%): 28% and 18%
  Population Membrane Permeable-Phenotype (%): 0%
  Population Mitochondria Different-Phenotype (%): 97% and 93%
  Population Mitotic Cells (%): 23% and 43%
  Population Normal (%): 71% and 81%
  Population Pyknosed Nuclei (%): 14% and 13%
  Population Tubulin-Different-Phenotype (%): 67% and 56%
  Total Cell Count: 365 and 385
